Measurements taken from ChEMBL document CHEMBL1143356, “Synthesis and characterization of a peripherally restricted CB1 cannabinoid antagonist, URB447, that reduces feeding and body-weight gain in mice” (Bioorg Med Chem Lett, 2009).
Each block holds one molecule with its values, some of them ahead of it. Activity calls are given as the source filed them. The calls are words filed in the database; no cut-off is given here.

Columns and labels:
[1] = tested on: Mus musculus; experiment: Inhibition of WIN-55212-2-induced catalepsy in Swiss mouse at 5 mg/kg ip administered 30 mins before WIN-55212-2 challenge measured after 30 mins by ring catalepsy test; assay type: functional, organism-based; parameters: dose 5 mg/kg
Outline: (§1)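 Mice dosed i.p. Ring test scored by a blinded observer as total time cataleptic during a 3-min observation.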

[2] = tested on: Mus musculus; experiment: Antianalgesic activity in Swiss mouse assessed as inhibition of (R)-methanandamide-induced analgesic effect at 2 mg/kg, ip administered 30 mins before (R)-methanandamide challenge measured for 45 mins by formalin planter test; assay type: functional, organism-based; parameters: dose 2 mg/kg
Outline: (§2)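 Formalin test in mice. Inject 10 μL of 5% formaldehyde (vehicle: saline/5% PEG-400/5% Tween-80) into the plantar paw, with (R)-methanandamide dissolved in the formalin. Give the antagonist i.p. 30 min before formalin. A blinded observer scores paw licking and biting for 45 min (phase I 0-15 min, phase II 15-45 min).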

[3] = tested on: Mus musculus; experiment: Antiobesity activity in ob/ob mouse assessed as reduction of food intake at 20 mg/kg, ip once daily for 2 weeks; assay type: functional, organism-based; parameters: dose 20 mg/kg
[4] = tested on: Mus musculus; experiment: Inhibition of WIN-55212-2-induced hypothermia in Swiss mouse assessed as change in body temperature at 2 mg/kg ip administered 30 mins before WIN-55212-2 challenge; assay type: functional, organism-based; parameters: dose 2 mg/kg
Outline: (§3)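 Mice dosed i.p. Rectal temperature taken with a digital probe and reported as change from baseline.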

[5] = biological target: Cannabinoid receptor 2 (Homo sapiens, UniProt P34972); experiment: Displacement of [3H]WIN-55212-2 from human CB2 receptor expressed in CHO-K1 cells by liquid scintillation counting; assay type: cell-based
Chain of Cannabinoid receptor 2 (P34972 whole entry): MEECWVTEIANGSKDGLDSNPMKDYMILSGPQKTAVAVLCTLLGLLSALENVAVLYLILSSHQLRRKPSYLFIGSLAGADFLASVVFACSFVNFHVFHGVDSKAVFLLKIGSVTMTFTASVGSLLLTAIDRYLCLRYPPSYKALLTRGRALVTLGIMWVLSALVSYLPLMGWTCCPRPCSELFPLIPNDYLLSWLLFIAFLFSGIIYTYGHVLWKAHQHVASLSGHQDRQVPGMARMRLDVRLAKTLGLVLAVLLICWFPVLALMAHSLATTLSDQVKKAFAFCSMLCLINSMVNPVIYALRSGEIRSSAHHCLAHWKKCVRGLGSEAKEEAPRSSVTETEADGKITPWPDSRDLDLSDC

[6] = biological target: T1, Cannabinoid receptor 1 (Rattus norvegicus, UniProt P20272); experiment: Displacement of [3H]WIN-55212-2 from CB1 receptor in rat cerebellar membrane by liquid scintillation counting; assay type: cell membranes, Cerebellum
T1 sequence (P20272 whole entry): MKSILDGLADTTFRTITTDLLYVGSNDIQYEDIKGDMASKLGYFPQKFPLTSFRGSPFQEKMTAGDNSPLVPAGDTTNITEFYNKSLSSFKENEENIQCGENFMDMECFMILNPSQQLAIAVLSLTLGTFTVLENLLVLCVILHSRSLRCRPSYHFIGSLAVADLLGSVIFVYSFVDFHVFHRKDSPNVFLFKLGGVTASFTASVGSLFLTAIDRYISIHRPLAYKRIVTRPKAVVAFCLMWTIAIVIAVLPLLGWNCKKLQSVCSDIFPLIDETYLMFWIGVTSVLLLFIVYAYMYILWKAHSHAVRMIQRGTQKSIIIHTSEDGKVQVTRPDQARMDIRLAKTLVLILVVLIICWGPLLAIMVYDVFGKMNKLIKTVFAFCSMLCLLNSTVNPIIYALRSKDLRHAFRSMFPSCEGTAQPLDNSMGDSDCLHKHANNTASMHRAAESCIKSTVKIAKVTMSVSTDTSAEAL

[7] = biological target: Cannabinoid receptor 2 (Mus musculus) (UniProt P47936); experiment: Agonist activity at mouse CB2 receptor expressed in HEK293 cells assessed as inhibition of isoproterenol-induced cAMP accumulation at 1 uM by radioimmunoassay; assay type: functional, cell-based
Chain of Cannabinoid receptor 2 (Mus musculus) (P47936 whole entry): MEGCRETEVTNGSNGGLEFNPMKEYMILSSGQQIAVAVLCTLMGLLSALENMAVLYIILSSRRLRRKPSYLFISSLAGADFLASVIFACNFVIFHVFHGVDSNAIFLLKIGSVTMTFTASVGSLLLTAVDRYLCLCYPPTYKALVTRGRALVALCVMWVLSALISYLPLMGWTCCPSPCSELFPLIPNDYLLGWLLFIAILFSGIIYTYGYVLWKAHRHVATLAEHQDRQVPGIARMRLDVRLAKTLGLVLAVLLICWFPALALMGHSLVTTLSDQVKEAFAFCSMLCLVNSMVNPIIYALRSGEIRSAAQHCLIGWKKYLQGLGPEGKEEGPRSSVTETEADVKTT
Outline: (§4)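 Stably transfected HEK cells carrying mouse CB2. Rinse in HEPES buffer (15 min), preincubate with IBMX 10 mM (15 min), then incubate with IBMX ± isoproterenol 10 μM (15 min), all at 37 °C in a shaking bath. Cannabinoid is present in both the preincubation and the incubation.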

[8] = tested on: Mus musculus; experiment: Inhibition of WIN-55212-2-induced catalepsy in Swiss mouse at 20 mg/kg ip administered 30 mins before WIN-55212-2 challenge measured after 30 mins by ring catalepsy test; assay type: functional, organism-based; parameters: dose 20 mg/kg; outline: as §1
[9] = biological target: Cannabinoid receptor 1 (Rattus norvegicus) (UniProt P20272); experiment: Antagonist activity at CB1 receptor in rat cerebellar membrane by [35S]GTPgammaS binding assay; assay type: functional, cell membranes; conditions: Cerebellum
Chain of Cannabinoid receptor 1 (Rattus norvegicus) (P20272 whole entry): as the sequence (P20272 whole entry) above
Outline: (§5)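 Rat cerebellar membranes (20 μg) from freshly dissected cerebella. Incubate 90 min at 30 °C with 0.05 nM [35S]GTPγS and graded compound concentrations, in 20 mM Tris pH 7.4 with 5 mM MgCl2, 0.1 M NaCl, 30 μM GDP, adenosine deaminase, 0.02% BSA and PMSF. Run ± 10 μM WIN-55212-2. Stop by centrifugation at 4 °C, wash the pellet, and count by liquid scintillation.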

[10] = Drug level in Swiss mouse white adipose tissue at 20 mg/kg, ip after 15 mins; assay type: ADME, organism-based; parameters: dose 20 mg/kg, route intraperitoneal; conditions: in vivo, 0.25 h
Outline: (§6)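 Mice dosed i.p. Blood and snap-frozen tissue are extracted in CH3OH:CHCl3:H2O and analysed by LC/MS on a cyano column with a water/methanol gradient containing acetic acid and ammonium acetate, at 0.4 mL/min.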

[11] = Lipophilicity, log P of the compound; assay type: physicochemical; conditions: octanol/water
[12] = tested on: Mus musculus; experiment: Antianalgesic activity in Swiss mouse assessed as inhibition of (R)-methanandamide-induced analgesic effect at 20 mg/kg, ip administered 30 mins before (R)-methanandamide challenge measured for 45 mins by formalin planter test; assay type: functional, organism-based; parameters: dose 20 mg/kg; outline: as §2
[13] = tested on: Mus musculus; experiment: Anorexic activity in Swiss mouse assessed as reduction of food intake at 5 mg/kg, ip administered 30 mins before dark onset after 24 hrs; assay type: functional, organism-based; parameters: dose 5 mg/kg
Outline: (§7)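 Male Swiss mice (20-25 g) housed singly in automated feeding cages after 4 days of habituation. Dose i.p. in saline/10% PEG-400/10% Tween-80 before dark onset. Weight of food removed is logged continuously and expressed as food per kg body weight.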

[14] = biological target: Cannabinoid receptor 2 (Mus musculus) (UniProt P47936); experiment: Agonist activity at mouse CB2 receptor expressed in HEK293 cells assessed as cAMP accumulation at 1 uM by radioimmunoassay; assay type: functional, cell-based; outline: as §4
[15] = tested on: Mus musculus; experiment: Inhibition of WIN-55212-2-induced hypothermia in Swiss mouse assessed as change in body temperature at 20 mg/kg ip administered 30 mins before WIN-55212-2 challenge; assay type: functional, organism-based; parameters: dose 20 mg/kg; outline: as §3
[16] = tested on: Mus musculus; experiment: Antiobesity activity in ob/ob mouse assessed as reduction of body weight gain at 20 mg/kg, ip once daily for 2 weeks; assay type: functional, organism-based; parameters: dose 20 mg/kg
[17] = biological target: T1, Cannabinoid receptor 1; experiment: Antagonist activity at CB1 receptor in rat cerebellar membrane assessed as inhibition of WIN-55212-2-induced [35S]GTPgammaS binding by liquid scintillation counting; assay type: functional, cell membranes, Cerebellum; outline: as §5
[18] = tested on: Mus musculus; experiment: Anorexic activity in Swiss mouse assessed as reduction of food intake at 20 mg/kg, ip administered 30 mins before dark onset after 24 hrs; assay type: functional, organism-based; parameters: dose 20 mg/kg; outline: as §7
[19] = Plasma concentration in Swiss mouse at 20 mg/kg, ip after 30 mins; assay type: ADME, organism-based; parameters: dose 20 mg/kg, route intraperitoneal; conditions: read-out: Cmax; outline: as §6
[20] = tested on: Mus musculus; experiment: Effect on motor activity in Swiss mouse assessed as number of light beam interruptions projecting across each cage at 20 mg/kg, ip; assay type: functional, organism-based; parameters: dose 20 mg/kg
Outline: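 Male Swiss mice in the automated cages, dosed i.p. in saline/PEG-400/Tween-80 vehicle. Activity is counted as light-beam interruptions, recorded at the same time as feeding.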

Compound: Cc1c(C(=O)NN2CCCCC2)nn(-c2ccc(Cl)cc2Cl)c1-c1ccc(Cl)cc1
Activity [1]: Active | Activity [2]: Active | Activity [3]: Active | Activity [4]: Active

Compound: Cc1c(C(=O)NC2CC3CCC2C3)cc(-c2ccccc2)n1Cc1ccc(Cl)cc1 (configuration not stated)
IC50 [5]: 420 nM | IC50 [6]: > 1000 nM

Activity [7]: 14.3 pmol | Activity [9]: inactive | IC50 [5]: 41 nM | Cmax [10]: 42 nmol/g | IC50 [6]: 313 nM | logP [11]: 6.39 | Activity [14]: 5.9 pmol | EC50 [17]: 4900 nM | concentration at 0.5 h [19]: 596 nM
Compound: Cc1c(C(=O)c2ccccc2)c(N)c(-c2ccccc2)n1Cc1ccc(Cl)cc1
Activity [8]: inactive | Activity [12]: Active | Activity [13]: inactive | Activity [15]: inactive | Activity [16]: Active | Activity [18]: inactive | Activity [20]: inactive

Compound: Cc1c(C(=O)NN2CCCCC2)cc(-c2ccccc2)n1Cc1ccc(Cl)cc1
IC50 [5]: > 1000 nM | IC50 [6]: > 1000 nM

IC50 [5]: > 1000 nM | IC50 [6]: > 1000 nM
Compound: Cc1[nH]c(-c2ccccc2)c(N)c1C(=O)c1ccccc1

Compound: Cc1c(C(=O)NC2C3CC4CC(C3)CC2C4)c(Br)c(-c2ccccc2)n1Cc1ccc(Cl)cc1 (configuration not stated)
IC50 [5]: 123 nM | IC50 [6]: > 1000 nM

Compound: Cc1c(C(=O)NC2C3CC4CC(C3)CC2C4)cc(-c2ccccc2)n1Cc1ccc(Cl)cc1 (configuration not stated)
IC50 [5]: 11 nM | IC50 [6]: 70 nM

Compound: Cc1c(C(=O)c2ccccc2)cc(-c2ccccc2)n1Cc1ccc(Cl)cc1
IC50 [5]: 498 nM | IC50 [6]: > 1000 nM
